Measured values taken from paper PMC7610841 (Nature, 2020).

Tested on: extracellular Wingless
Assay: In vivo trapping of endogenous extracellular Wingless in wing discs
Parameters: species or system Drosophila
Conditions: overexpressed with ptc-gal4 in wing discs; extracellular Wingless staining
In short: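 HA-tagged wild-type or point-mutant Dlp/Dally transgenes (attP2 landing site) driven by ptc-gal4, crossed at 25°C. Wing discs immunostained for extracellular Wingless using an extracellular staining protocol, DAPI-mounted and imaged on a confocal microscope. Three independent repeats.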

Molecule | trapping of endogenous Wingless
Dlp[N367C, M175C]^ΔGPI: Dlp mutant with engineered disulphide bridge locking closed, apo conformation (protein, left off: V5, C-terminal, kept) PQVAALAAPNPAGGVAGSSIIDQFSPNCSAVTHIFQARGIDAIEIPQKPSNERVLRYCESPSVGTCCTYNMETRMAMQSRQQLEGHTKDQISRMSGILGSKATKFKDIFTALLKESRTQFNSCFIRTYGVIYERNSYVFSDLFKELETYFANGRVDLLEVMDKFFNTLYQKMFTVLNTQYTFDENYMRCVSEHMKELKPFGDVPDKLSVQIKRSFVATRTYGQALTTASEVAKKVLNVRLNADCTGALTKMQHCGACKGYTEKPCTNYCVNVIKGCLHYQHEFDSEWENFAMAMDKVAERLLGSFNIVMVVEPLCIKISEAIMNFQDSGQDITNRVFQGCGRPKLKKMKRSISPKLQGVQILNARSPVEADTLDIDETLDEAIVLRERRAAEPGSQETSAQQSQEQGVGKSGNGGGGGGGNNRRQQQRRKQQQQRRKQQNNRDDNDDDDNESGGGREPILDRIVRDIRQRVKDYKKFWSNLPHSVCSNEDIASSSDVDGMCWNGHTIDRYMHSITTEHGSNPEFTGNPASTKQTAQMASQLSHLKNAIVHLRNAYNGQDVEWSEQEELPYAGSGAGSGSGSEDDEDDDEGSGLGPFEPSHKPDVERPSVDADNDDDEDAGGRGHMPTHTSRPTSGVDDKNPLIHTTHFDQDHNDLDEDHRQLDEDEDTDAG | no in vivo trapping activity
Dlp[S168M]^ΔGPI: Dlp mutant with bulky residue at cavity entrance; HA form used in discs (protein, left off: V5, C-terminal, kept) PQVAALAAPNPAGGVAGSSIIDQFSPNCSAVTHIFQARGIDAIEIPQKPSNERVLRYCESPSVGTCCTYNMETRMAMQSRQQLEGHTKDQISRMSGILGSKATKFKDIFTALLKEMRTQFNSMFIRTYGVIYERNSYVFSDLFKELETYFANGRVDLLEVMDKFFNTLYQKMFTVLNTQYTFDENYMRCVSEHMKELKPFGDVPDKLSVQIKRSFVATRTYGQALTTASEVAKKVLNVRLNADCTGALTKMQHCGACKGYTEKPCTNYCVNVIKGCLHYQHEFDSEWENFAMAMDKVAERLLGSFNIVMVVEPLNIKISEAIMNFQDSGQDITNRVFQGCGRPKLKKMKRSISPKLQGVQILNARSPVEADTLDIDETLDEAIVLRERRAAEPGSQETSAQQSQEQGVGKSGNGGGGGGGNNRRQQQRRKQQQQRRKQQNNRDDNDDDDNESGGGREPILDRIVRDIRQRVKDYKKFWSNLPHSVCSNEDIASSSDVDGMCWNGHTIDRYMHSITTEHGSNPEFTGNPASTKQTAQMASQLSHLKNAIVHLRNAYNGQDVEWSEQEELPYAGSGAGSGSGSEDDEDDDEGSGLGPFEPSHKPDVERPSVDADNDDDEDAGGRGHMPTHTSRPTSGVDDKNPLIHTTHFDQDHNDLDEDHRQLDEDEDTDAG | retained some activity
